Results taken from ChEMBL document CHEMBL1155964, “Discovery of diarylpyridine derivatives as novel non-nucleoside HIV-1 reverse transcriptase inhibitors” (Bioorg Med Chem Lett, 2009).

Legend:
[1] = Selectivity index, ratio of CC50 for human TZM-bl cells to EC50 for HIV1 RTMDR1; assay type: toxicity, cell-based; conditions: read-out: Ratio CC50/EC50
[2] = test system: Human immunodeficiency virus 1; assay: Antiviral activity against HIV1 3B infected in human MT2 cells assessed as inhibition of viral replication by p24 antigen assay; assay type: functional, organism-based; conditions: Human immunodeficiency virus 1, 3B
Procedure, shortened: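 HIV-1 IIIB replication in MT-2 cells, read as p24 production by ELISA. […] Tested in triplicate; means ± SD.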

[3] = Cytotoxicity against human TZM-bl cells; assay type: cell-based
[4] = test system: Human immunodeficiency virus 1; assay: Antiviral activity against HIV1 NL4-3 infected in human TZM-bl cells assessed as inhibition of viral replication; assay type: functional, organism-based; conditions: Human immunodeficiency virus 1, NL4-3, TZM-bl
Procedure, shortened: (§1)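 Tested in triplicate and reported as means ± SD. The RTMDR1 strain carries the RT mutations 74V, 41L, 106A and 215Y.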

MT2 = assay: Cytotoxicity against human MT2 cells after 4 days by XTT assay; assay type: cell-based; conditions: mt2, 96 h
[5] = Selectivity index, ratio of CC50 for human TZM-bl cells to EC50 for HIV1 NL4-3; assay type: toxicity, cell-based; conditions: read-out: Ratio CC50/EC50
[6] = test system: Human immunodeficiency virus 1; assay: Antiviral activity against HIV1 RTMDR1 infected in human TZM-bl cells assessed as inhibition of viral replication; assay type: functional, organism-based; conditions: Human immunodeficiency virus 1, RTMDR1, TZM-bl; procedure, shortened: as §1
[7] = Selectivity index, ratio of CC50 for human MT2 cells to EC50 for HIV1 3B; assay type: toxicity, cell-based; conditions: read-out: Ratio CC50/EC50
Procedure, shortened: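 HIV-1 IIIB replication in MT-2 cells, measured by p24 ELISA to give the EC50. Cytotoxicity in uninfected MT-2 cells measured by XTT to give the CC50. Each run in triplicate and reported as means ± SD. SI = CC50/EC50.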

[8] = Selectivity index, ratio of CC50 for human MT4 cells to EC50 for HIV1 3B
[9] = test system: Human immunodeficiency virus 1; assay: Antiviral activity against HIV1 3B infected in human MT4 cells assessed as inhibition of viral replication; assay type: functional, organism-based; conditions: Human immunodeficiency virus 1, 3B

| SMILES | selectivity ratio [1] | EC50 [2] | CC50 [3] | EC50 [4] | CC50 (MT2) | selectivity ratio [5] | EC50 [6] | selectivity ratio [7] | selectivity ratio [8] | EC50 [9] |
| --- | --- | --- | --- | --- | --- | --- | --- | --- | --- | --- |
| Cc1cccc(C)c1Oc1ccc([N+](=O)[O-])c(Nc2ccc(C#N)cc2)n1 | > 433 | 1030 nM | > 55600 nM | 234 nM | 110000 nM | > 238 | 128 nM | 107 |  |  |
| C#Cc1cc(C)c(Oc2ccc([N+](=O)[O-])c(Nc3ccc(C#N)cc3)n2)c(C)c1 | > 242 | 677 nM | > 52100 nM | 111 nM | 174000 nM | > 469 | 215 nM | 256 |  |  |
| Cc1cccc(C)c1Oc1ccc(N)c(Nc2ccc(C#N)cc2)n1 | 2150 | 576 nM | 8140 nM | 4.02 nM | 29900 nM | 2020 | 3.78 nM | 52 |  |  |
| Cc1cc(C#CC(C)(C)O)cc(C)c1Oc1ccc(N)c(Nc2ccc(C#N)cc2)n1 | 16 | 1580 nM | 8730 nM | 241 nM | 3540 nM | 36 | 531 nM | 2 |  |  |
| Cc1cc(C)c(Oc2ccc(N)c(Nc3ccc(C#N)cc3)n2)c(C)c1 | 15500 | 58 nM | 18600 nM | 1.67 nM | 10600 nM | 11200 | 1.2 nM | 182 |  |  |
| Cc1cc(C)c(Oc2ccc([N+](=O)[O-])c(Nc3ccc(C#N)cc3)n2)c(C)c1 | > 969 | 118 nM | > 53500 nM | 22.9 nM | 503000 nM | > 2340 | 55.2 nM | 4260 |  |  |
| Cc1cc(C#CC(C)(C)O)cc(C)c1Oc1ccc([N+](=O)[O-])c(Nc2ccc(C#N)cc2)n1 | > 1.78 | 23300 nM | > 45200 nM | 41300 nM | 8910 nM | > 1.09 | 25500 nM | < 1 |  |  |
| C#Cc1cc(C)c(Oc2ccc(N)c(Nc3ccc(C#N)cc3)n2)c(C)c1 | 1100 | 424 nM | 9940 nM | 6.7 nM | 8250 nM | 1480 | 9.03 nM | 20 |  |  |
| Cc1cc(I)cc(C)c1Oc1ccc(N)c(Nc2ccc(C#N)cc2)n1 | 3260 | 79 nM | 16700 nM | 7.6 nM | 23500 nM | 2200 | 5.13 nM | 297 |  |  |
| Cc1cc(C#N)cc(C)c1Oc1ccc(N)c(Nc2ccc(C#N)cc2)n1 | 9350 | 1.4 nM | 8980 nM | 0.68 nM | 31800 nM | 13200 | 0.96 nM | 22700 |  |  |
| Cc1cc(I)cc(C)c1Oc1ccc([N+](=O)[O-])c(Nc2ccc(C#N)cc2)n1 | > 436 | 2430 nM | > 41200 nM | 61 nM | 148000 nM | > 675 | 94.3 nM | 61 |  |  |
| Cc1cc(C#N)cc(C)c1Oc1ccc([N+](=O)[O-])c(Nc2ccc(C#N)cc2)n1 | > 2460 | 135 nM | > 52000 nM | 22.1 nM | 50100 nM | > 2350 | 21.1 nM | 371 |  |  |
| Cc1cc(CO)cc(C)c1Oc1ccc(N)c(Nc2ccc(C#N)cc2)n1 | 372 | 6 nM | 9340 nM | 10.9 nM | 2190 nM | 857 | 25.1 nM | 391 |  |  |
| Cc1cc(CO)cc(C)c1Oc1ccc([N+](=O)[O-])c(Nc2ccc(C#N)cc2)n1 | > 58 | 192 nM | > 51300 nM | 477 nM | 116000 nM | > 108 | 877 nM | 603 |  |  |
| Cc1cc(C)c(Nc2ccnc(Nc3ccc(C#N)cc3)n2)c(C)c1 [DAPIVIRINE] | > 1020 |  | > 304 nM | 0.62 nM |  | > 490 | 0.298 nM |  |  |  |
| Cc1cc(C#N)cc(C)c1Oc1nc(Nc2ccc(C#N)cc2)nc(N)c1Br [ETRAVIRINE] |  |  |  |  |  |  |  |  | 63100 | 1.58 nM |
